Converted amounts (≈) assume the structure as drawn. The source made the active and inactive calls. The calls are words filed in the database; no cut-off is given here.
What was measured:
HCT-116 [1] = assay: Antiproliferative activity against human HCT116 cells by dose-response curve analysis; assay type: functional, cell-based
How it was run: (§1)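 Cell growth inhibition measured from dose-response curves at ten concentrations. IC50 is the concentration giving 50% growth inhibition, read from these curves.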

[2] = biological target: T1, Cyclin-dependent kinase 4 (Homo sapiens, UniProt P11802); assay: Inhibition of CDK4-mediated retinoblastoma protein phosphorylation by dose-response curve analysis
How it was run: (§2)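 Kinase assay read as Rb phosphorylation by cyclin D1-CDK4 or cyclin E-CDK2. IC50 is the concentration (μg/mL) giving 50% inhibition of Rb phosphorylation, read from the dose-response curve. Values are means of at least two determinations.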

PC-6 = assay: Antiproliferative activity against human PC6 cells by dose-response curve analysis; assay type: functional, cell-based; how it was run: as §1
[3] = biological target: Cyclin-dependent kinase 2 (Homo sapiens, UniProt P24941); assay: Inhibition of CDK2-mediated retinoblastoma protein phosphorylation by dose-response curve analysis; how it was run: as §2
[4] = Aqueous solubility in water; assay type: physicochemical
HCT-116 [5] = assay: Cell cycle arrest in human HCT116 cells assessed as accumulation at G1 phase at 500 ng/mL after 16 hrs by FACS analysis; assay type: functional
How it was run: (§3)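 HCT116 cells exposed to test compound at various concentrations for 16 hr, then collected. DNA content measured by flow cytometry to assign G1, S and G2/M fractions.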

HCT-116 [6] = assay: Antitumor activity against human HCT116 cells xenografted in nude mouse assessed as maximum inhibition of […] growth at 200 mg/kg, iv qd for 4 days; assay type: functional; details: HCT-116, 96 h
How it was run: (§4)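 HCT116 solid tumours in mice. Hydrochloride salt dissolved in 40% Captisol, dosed 200 mg/kg once daily for 4 days (qdx4), i.v. or p.o. Read-outs: maximum inhibition rate of tumour volume, maximum body weight loss, and toxic deaths out of 5 mice.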

WiDr = assay: Antiproliferative activity against human WiDr cells by MTT assay; assay type: functional, cell-based; how it was run: as §1
MDA-MB-468 = assay: Antiproliferative activity against human MDA-MB-468 cells by MTT assay; assay type: functional, cell-based; how it was run: as §1
MDA-MB-231 = assay: Antiproliferative activity against human MDA-MB-231 cells by MTT assay; assay type: functional, cell-based; how it was run: as §1
HCT-116 [7] = assay: Antiproliferative activity against SN2-3-resistant human HCT116 cells by MTT assay; assay type: functional, cell-based; how it was run: as §1
Mus musculus [8] = assay: Toxicity in nude mouse xenografted with human HCT116 cells assessed as death at 200 mg/kg, po qd for 4 days; assay type: organism-based, HCT-116; set-up: dose 200 mg/kg, route oral; details: in vivo, 96 h
How it was run: (§5)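 Mice bearing HCT116 colon solid tumours (n=5 per group) dosed as the hydrochloride salt dissolved in 40% Captisol at 200 mg/kg once daily for 4 days (qdx4), i.v. or p.o. Toxicity recorded as the number of mice dead from toxicity over the number used, with maximum body-weight loss also noted.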

MKN-28 = assay: Antiproliferative activity against human MKN28 cells by MTT assay; assay type: functional, cell-based; how it was run: as §1
Mus musculus [9] = assay: Toxicity in nude mouse xenografted with human HCT116 cells assessed as maximum body weight loss at 200 mg/kg, po qd for 4 days; assay type: organism-based, HCT-116; set-up: dose 200 mg/kg, route oral; details: in vivo, 96 h; how it was run: as §4
[10] = Antiproliferative activity against mouse B16-BL6 cells by MTT assay; assay type: functional, cell-based; how it was run: as §1
HCT-116 [11] = assay: Cell cycle arrest in human HCT116 cells assessed as decrease in accumulation at S phase at 500 ng/mL after 16 hrs by FACS analysis; assay type: functional, cell-based; how it was run: as §3
HCT-116 [12] = assay: Antiproliferative activity against docetaxal-resistant human HCT116 cells by MTT assay; assay type: functional, cell-based; how it was run: as §1
P388 = assay: Antiproliferative activity against mouse P388 cells by MTT assay; assay type: functional, cell-based; how it was run: as §1
Mus musculus [13] = assay: Toxicity in nude mouse xenografted with human HCT116 cells assessed as death at 200 mg/kg, iv qd for 4 days; assay type: organism-based, HCT-116; set-up: dose 200 mg/kg, route intravenous; details: in vivo, 96 h; how it was run: as §5
[14] = Solubility in 40% captisol; assay type: physicochemical
HCT-116 [15] = assay: Cell cycle arrest in human HCT116 cells assessed as decrease in accumulation at G2/M phase at 500 ng/mL after 16 hrs by FACS analysis; assay type: functional, cell-based; how it was run: as §3
DLD-1 = assay: Antiproliferative activity against human DLD1 cells by MTT assay; assay type: functional, cell-based; how it was run: as §1
Mus musculus [16] = assay: Toxicity in nude mouse xenografted with human HCT116 cells assessed as maximum body weight loss at 200 mg/kg, iv qd for 4 days; assay type: organism-based, HCT-116; set-up: dose 200 mg/kg, route intravenous; details: in vivo, 96 h; how it was run: as §4
HCT-116 [17] = assay: Antitumor activity against human HCT116 cells xenografted in nude mouse assessed as maximum inhibition of […] growth at 200 mg/kg, po qd for 4 days; assay type: functional; details: HCT-116, 96 h; how it was run: as §4
[18] = biological target: T1, Cyclin-dependent kinase 4; assay: Inhibition of CDK4-mediated retinoblastoma protein phosphorylation up to 20 ug/mL by dose-response curve analysis
HCT-116 [19] = assay: Cell cycle arrest in human HCT116 cells assessed as increase in accumulation at G1 phase after 16 hrs by FACS analysis; assay type: functional, cell-based; how it was run: as §3
[20] = biological target: T1, Cyclin-dependent kinase 4; assay: Inhibition of CDK4-mediated retinoblastoma protein phosphorylation up to 20 ug/mL by dose-response curve analysis; how it was run: as §2

Compound | IC50 (HCT-116 [1]) [µg/mL] | IC50 [2] [µM] | IC50 (PC-6) [µg/mL] | IC50 [3] [µM] | also measured
Cc1ccc(/C=N\Nc2ncnc3sc(C(C)(C)C)cc23)nc1 | 0.02 (≈ 0.0615 µM) | 2.7 | 0.009 (≈ 0.0277 µM) | 36.9 | 
CC(C)c1cc2c(N/N=C\c3ccncc3)ncnc2s1 |  | 0.807 | > 10 | 1.11 | 
C(=N/Nc1ncnc2sc3c(c12)CCCC3)/c1cccs1 |  | > 63.6 |  | > 63.6 | 
Cc1cccc(/C=N\Nc2ncnc3sc(C(C)(C)C)cc23)n1 | 0.268 (≈ 0.823 µM) | 1.6 | 0.258 (≈ 0.793 µM) | 21.2 | 
CC(C)c1cc2c(N/N=C\c3cccs3)ncnc2s1 |  | 0.165 |  | 1.16 | solubility [4]: < 0.1 µg/mL
CCc1c(C)sc2ncnc(N/N=C\c3cccs3)c12 |  | 52.9 |  | 39.7 | 
CC(C)(C)c1cc2c(N/N=C\c3ccccn3)ncnc2s1 | 0.014 (≈ 0.045 µM) | 2.89 | 0.009 (≈ 0.0289 µM) | 8.99 | Activity (HCT-116 [5]): 64%; inhibition in vivo at 200 mg/kg (HCT-116 [6]): 67.9%; IC50 (WiDr): 0.019 µg/mL (≈ 0.061 µM); IC50 (MDA-MB-468): 0.008 µg/mL (≈ 0.0257 µM); IC50 (MDA-MB-231): 0.019 µg/mL (≈ 0.061 µM); IC50 (HCT-116 [7]): 0.005 µg/mL (≈ 0.0161 µM); Activity (Mus musculus [8]): Non-toxic; IC50 (MKN-28): 0.049 µg/mL (≈ 0.157 µM); Activity (Mus musculus [9]): 4.6%; IC50 [10]: 0.045 µg/mL (≈ 0.145 µM); Activity (HCT-116 [11]): Active; IC50 (HCT-116 [12]): 0.007 µg/mL (≈ 0.0225 µM); IC50 (P388): 0.006 µg/mL (≈ 0.0193 µM); Activity (Mus musculus [13]): Non-toxic; solubility [14]: Soluble; Activity (HCT-116 [15]): Active; IC50 (DLD-1): 0.037 µg/mL (≈ 0.119 µM); Activity (Mus musculus [16]): 22.6%; inhibition in vivo at 200 mg/kg (HCT-116 [17]): 54.1%
CC(C)(C)c1cc2c(N/N=C\c3cccc(CN)n3)ncnc2s1 | 0.059 (≈ 0.173 µM) | 1.73 | 0.036 (≈ 0.106 µM) | 10.6 | 
CC(C)(C)c1cc2c(N/N=C\c3cccs3)ncnc2s1 |  | 0.379 |  | 1.77 | 
CC(C)c1cc2c(N/N=C\c3ccco3)ncnc2s1 |  | 1.36 | 3.78 (≈ 13.2 µM) | 1.92 | 
CCc1cc2c(N/N=C\C3CC3)ncnc2s1 |  | 13 |  | 16.6 | 
CCc1cc2c(N/N=C\c3cccs3)ncnc2s1 | 1.61 (≈ 5.58 µM) | 2.6 | 0.566 (≈ 1.96 µM) | 3.81 | IC50 (WiDr): 1.36 µg/mL (≈ 4.72 µM); IC50 (MDA-MB-468): 0.048 µg/mL (≈ 0.166 µM); IC50 (MDA-MB-231): 1.87 µg/mL (≈ 6.48 µM); IC50 (HCT-116 [7]): 1.34 µg/mL (≈ 4.65 µM); IC50 (MKN-28): 2.86 µg/mL (≈ 9.92 µM); IC50 [10]: 2.44 µg/mL (≈ 8.46 µM); IC50 (HCT-116 [12]): 1.21 µg/mL (≈ 4.2 µM); IC50 (P388): 1.01 µg/mL (≈ 3.5 µM); IC50 (DLD-1): 1.12 µg/mL (≈ 3.88 µM)
C/C(=N/Nc1ncnc2sc(C(C)C)cc12)c1cccs1 |  | 8.85 |  | 28.1 | 
CC(C)(C)c1cc2c(N/N=C\c3cccnc3)ncnc2s1 |  | 1.61 | 1.45 (≈ 4.66 µM) | 1.8 | 
CC(C)c1cc2c(N/N=C\c3ccccn3)ncnc2s1 | 0.01 (≈ 0.0336 µM) | 2.96 | 0.003 (≈ 0.0101 µM) | 10.4 | 
CCc1cc2c(N/N=C\c3cccs3)nc(-c3ccccc3)nc2s1 |  | > 54.9 |  | > 54.9 | 
CC(C)(C)c1cc2c(N/N=C\c3cccc(CO)n3)ncnc2s1 | 0.039 (≈ 0.114 µM) | 1.03 | 0.034 (≈ 0.0996 µM) | 6.15 | 
CNCc1cccc(/C=N\Nc2ncnc3sc(C(C)(C)C)cc23)n1 | 0.185 (≈ 0.522 µM) | 0.705 | 0.189 (≈ 0.533 µM) | 20 | IC50 (WiDr): 0.263 µg/mL (≈ 0.742 µM); IC50 (MDA-MB-468): 0.159 µg/mL (≈ 0.449 µM); IC50 (MDA-MB-231): 0.279 µg/mL (≈ 0.787 µM); IC50 (HCT-116 [7]): 0.269 µg/mL (≈ 0.759 µM); IC50 (MKN-28): 0.686 µg/mL (≈ 1.94 µM); IC50 [10]: 0.379 µg/mL (≈ 1.07 µM); IC50 (HCT-116 [12]): 0.29 µg/mL (≈ 0.818 µM); IC50 (P388): 0.131 µg/mL (≈ 0.37 µM); IC50 (DLD-1): 0.221 µg/mL (≈ 0.623 µM)
CC(C)(C)c1cc2c(N/N=C\c3cccc(CN4CCOCC4)n3)ncnc2s1 | 0.363 (≈ 0.884 µM) | 0.414 | 0.261 (≈ 0.636 µM) | 13.4 | 
CC(C)c1cc2c(N/N=C\c3cccnc3)ncnc2s1 |  | 1.85 | 0.889 (≈ 2.99 µM) | 2.35 | 
Cc1csc2ncnc(N/N=C\c3cccs3)c12 |  | > 72.9 |  | > 72.9 | 
C(=N/Nc1ncnc2sc(Cc3ccccc3)cc12)/c1cccs1 |  | > 57.1 |  | 18.5 | Activity [18]: inactive
CN(C)Cc1cccc(/C=N\Nc2ncnc3sc(C(C)(C)C)cc23)n1 | 0.429 (≈ 1.16 µM) | 0.152 | 0.381 (≈ 1.03 µM) | 3.8 | Activity (HCT-116 [19]): Dose-dependent effect; IC50 (WiDr): 0.889 µg/mL (≈ 2.41 µM); IC50 (MDA-MB-468): 0.315 µg/mL (≈ 0.855 µM); IC50 (MDA-MB-231): 0.919 µg/mL (≈ 2.49 µM); IC50 (HCT-116 [7]): 0.755 µg/mL (≈ 2.05 µM); IC50 (MKN-28): 1.39 µg/mL (≈ 3.77 µM); IC50 [10]: 1.09 µg/mL (≈ 2.96 µM); IC50 (HCT-116 [12]): 0.973 µg/mL (≈ 2.64 µM); solubility [4]: 44 µg/mL (≈ 119 µM); IC50 (P388): 0.37 µg/mL (≈ 1 µM); IC50 (DLD-1): 0.506 µg/mL (≈ 1.37 µM)
CC(C)c1cc2c(-n3ccc(-c4cccs4)n3)ncnc2s1 |  | > 61.3 |  | > 61.3 | Activity [20]: inactive
Cc1cc2c(N/N=C\c3cccs3)ncnc2s1 |  | 6.92 |  | 6.2 | 
CCc1cc2c(N/N=C\c3cccs3)nc(C)nc2s1 |  | > 66.1 |  | > 66.1 | 
CC(C)c1cc2c(N/N=C\c3ccccc3)ncnc2s1 |  | 1.59 | 0.651 (≈ 2.2 µM) | 2.97 | 
CCc1cc2c(N/N=C\C(C)(C)C)ncnc2s1 | 1.66 (≈ 6.33 µM) | 16.8 | 1.55 (≈ 5.91 µM) | 14.5 | 

From ChEMBL document CHEMBL1149082, “Discovery of novel thieno[2,3-d]pyrimidin-4-yl hydrazone-based inhibitors of Cyclin D1-CDK4: synthesis, biological evaluation, and structure-activity relationships” (Bioorg Med Chem Lett, 2009)
